# Measured values: ChEMBL document CHEMBL1122742, “Cardiotonic agents. 1. 4,5-Dihydro-6-[4-(1H-imidazol-1-yl)phenyl]-3 (2H)-pyridazinones: novel positive inotropic agents for the treatment of congestive heart failure” (J Med Chem, 1984)
# Where “and” joins values, the source holds several entries; their conditions need not be identical. Identical values can stand only once.
# Tests used:
# Canis familiaris [1] = assay: Positive inotropic effect (increase in heart rate) in chronically instrumented conscious dogs at 0.1 mg/kg oral administration for 6 hours
# Canis familiaris [2] = assay: Positive inotropic effect (reduced mean aortic blood pressure) in anesthetized dogs at 0.001-1.0 mg/kg intravenous administration; assay type: functional, Canis lupus familiaris, Artery
# In short: (§1)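 Anesthetized dogs were given increasing intravenous half-log doses within 0.001–1.0 mg/kg. Heart rate, aortic blood pressure and dP/dtmax were recorded simultaneously. Changes are expressed as percent of control, with mean ± error at each dose.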
# Canis familiaris [3] = assay: Positive inotropic effect (increased myocardial contractility) in chronically instrumented conscious dogs at 0.1 mg/kg oral administration for 6 hours
# Canis familiaris [4] = assay: Positive inotropic activity in anesthetized dogs; assay type: functional; conditions: Canis lupus familiaris
# In short: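 Anesthetized dogs received increasing intravenous half-log doses across 0.001–1.0 mg/kg. dP/dtmax was recorded while heart rate and aortic pressure were monitored. ED50 was taken from the linear part of each animal's dose–response curve by least squares, then averaged as mean and SEM.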
# Canis familiaris [5] = assay: Positive inotropic effect (increased myocardial contractility) in anesthetized dogs at 0.001-0.10 mg/kg intravenous administration, range 10.5-148.5
# Canis familiaris [6] = assay: Positive inotropic effect (increase in heart rate) in anesthetized dogs at 0.001-1.0 mg/kg intravenous administration, range is 2.5-43.8; assay type: functional, Canis lupus familiaris
# In short: as §1
# Bos taurus = species: Bos taurus; assay: Percent inhibition of crude bovine cardiac phosphodiesterase at 190 uM
# Canis familiaris [7] = assay: Positive inotropic effect (increased myocardial contractility) in anesthetized dogs at 0.01-1.0 mg/kg intravenous administration, range 10.2-146.7
# Canis familiaris [8] = assay: Positive inotropic effect (increase in heart rate) in chronically instrumented conscious dogs at 1.0 mg/kg oral administration for 6 hours; assay type: functional, Canis lupus familiaris
# Canis familiaris [9] = assay: Positive inotropic effect (reduced mean aortic blood pressure) in anesthetized dogs at 0.001-1.0 mg/kg intravenous administration, range 0.7-22.4; assay type: functional, Canis lupus familiaris, Artery
# In short: as §1
# Canis familiaris [10] = assay: Positive inotropic effect (increase in heart rate) in anesthetized dogs at 0.001-1.0 mg/kg intravenous administration, range is 1.2-33.8; assay type: functional, Canis lupus familiaris
# In short: as §1
# Canis familiaris [11] = assay: Positive inotropic effect (increased myocardial contractility) in chronically instrumented conscious dogs at 1.0 mg/kg oral administration for 6 hours; assay type: functional, Canis lupus familiaris
compound,measurement,setting,value
CC1CC(O)=NN=C1c1ccc(-n2ccnc2)cc1 (configuration not stated) [CI-930],Heart rate,Canis familiaris [1],41.6
same,Blood pressure,Canis familiaris [2],19 and 7.4
same,dP/dt max,Canis familiaris [3],50.2
same,ED50,Canis familiaris [4],0.013 mg/kg
same,dP/dt max,Canis familiaris [5],10.5
same,Heart rate,Canis familiaris [6],2.5
CSc1ccc(C(=O)c2[nH]c(=O)[nH]c2C)cc1 [ENOXIMONE],ED50,Canis familiaris [4],0.283 mg/kg
O=C1CCC(c2ccc(-n3ccnc3)cc2)=NN1 [IMAZODAN],inhibition,Bos taurus,50%
same,dP/dt max,Canis familiaris [7],10.2
same,Heart rate,Canis familiaris [8],48.1
same,Blood pressure,Canis familiaris [9],0.7
same,ED50,Canis familiaris [4],0.045 mg/kg
same,Heart rate,Canis familiaris [10],0
same,dP/dt max,Canis familiaris [11],42.6
Nc1cc(-c2ccncc2)c[nH]c1=O [INAMRINONE],ED50,Canis familiaris [4],0.389 mg/kg
Cc1[nH]c(=O)c(C#N)cc1-c1ccncc1 [MILRINONE],ED50,Canis familiaris [4],0.037 mg/kg
COc1cc([S+](C)[O-])ccc1-c1nc2cccnc2[nH]1 (configuration not stated) [SULMAZOLE],ED50,Canis familiaris [4],0.435 mg/kg
